# Data from ChEMBL document CHEMBL1152539, “Synthesis and evaluation of bioactive naphthoquinones from the Brazilian medicinal plant, Tabebuia avellanedae” (Bioorg Med Chem, 2009).
# Assays:
# [1] = Anticancer activity against DMBA/TPA-induced skin cancer in mouse assessed as incidence of papilloma at 85 nmol administered before TPA challenge measured after 15 weeks; format: functional
# Outline: (§1)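 Mouse two-stage skin model: DMBA 390 nmol in 0.1 mL acetone applied topically by pipet. One week later, the same skin site was painted with test compound (85 nmol in acetone) or acetone alone, 60 min before TPA (1.7 nmol). Tumor response was scored as the average number of papillomas per mouse and the percentage of mice bearing papillomas.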
# [2] = system: Raji; assay: Inhibition of 12-O-tetradecanoylphorbol-13-acetate-induced EBV-early antigen activation in human Raji cells assessed as EA induction at 500 molar ratio after 48 hrs by immunofluorescence technique relative to 12-O-tetradecanoylphorbol-13-acetate; format: cell-based; set-up: scale not given: the % may be the effect or the level left; conditions: human gammaherpesvirus 4
# Outline: (§2)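 Raji cells were incubated for 48 h at 37 °C in medium with n-butyric acid (4 mM), TPA (32 pmol) and graded amounts of test compound. Smears were stained for EBV-EA by indirect immunofluorescence, and positive cells were counted among at least 500 cells. Assays were run in triplicate. Activity was expressed relative to the n-butyric acid plus TPA control, set as 100%.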
# [3] = Cytotoxicity against human Raji cells assessed as cell viability at 1000 molar ratio after 48 hrs by trypan blue staining; format: cell-based; conditions: read-out: Activity
# Outline: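 Raji cells were exposed for 48 h at 37 °C to n-butyric acid (4 mM), TPA (32 pmol) and test compound, as in the EBV-EA induction setup. Viability of the treated cells was then measured by trypan blue staining.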
# [4] = system: Raji; assay: Inhibition of 12-O-tetradecanoylphorbol-13-acetate-induced EBV-early antigen activation in human Raji cells assessed as EA induction at 1000 molar ratio after 48 hrs by immunofluorescence technique relative to 12-O-tetradecanoylphorbol-13-acetate; format: cell-based; conditions: human gammaherpesvirus 4; outline: as §2
# [5] = Anticancer activity against DMBA/TPA-induced skin cancer in mouse assessed as incidence of papilloma at 85 nmol administered before TPA challenge measured after 20 weeks; format: functional; outline: as §1
# [6] = Antiproliferative activity against human skin fibroblast after 72 hrs by trypan blue exclusion assay; format: cell-based
# Outline: (§3)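 Cells were kept in DMEM with 10% fetal serum and exposed to four concentrations of compound for 72 h at 37 °C in humidified 5% CO₂. They were then stained with 0.25% trypan blue for 20 min, and viable cells were counted by light microscopy. IC₅₀ was derived from separate experiments run in triplicate.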
# [7] = system: Hepatocyte; assay: Antiproliferative activity against human hepatocytes after 72 hrs by trypan blue exclusion assay; format: cell-based; outline: as §3
# [8] = Cytotoxicity against human Raji cells assessed as cell viability at 500 molar ratio after 48 hrs by trypan blue staining; format: cell-based; conditions: read-out: Activity
# Outline: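 Raji cells incubated 48 h at 37 °C in medium containing n-butyric acid (4 mM), TPA (32 pmol) and various amounts of test compound, as part of the EBV-EA activation inhibition assay. Viability of the treated cells was then assayed by trypan blue staining.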
# [9] = system: Raji; assay: Inhibition of 12-O-tetradecanoylphorbol-13-acetate-induced EBV-early antigen activation in human Raji cells assessed as EA induction at 10 molar ratio after 48 hrs by immunofluorescence technique relative to 12-O-tetradecanoylphorbol-13-acetate; format: cell-based; set-up: scale not given: the % may be the effect or the level left; conditions: human gammaherpesvirus 4; outline: as §2
# [10] = system: Raji; assay: Inhibition of 12-O-tetradecanoylphorbol-13-acetate-induced EBV-early antigen activation in human Raji cells assessed as EA induction at 100 molar ratio after 48 hrs by immunofluorescence technique relative to 12-O-tetradecanoylphorbol-13-acetate; format: cell-based; set-up: scale not given: the % may be the effect or the level left; conditions: human gammaherpesvirus 4; outline: as §2
# [11] = Inhibition of 12-O-tetradecanoylphorbol-13-acetate-induced EBV-early antigen activation in human Raji cells after 48 hrs by immunofluorescence technique; format: cell-based, human gammaherpesvirus 4; outline: as §2
# [12] = Anticancer activity against DMBA/TPA-induced skin cancer in mouse assessed as number of papillomas per mouse at 85 nmol administered before TPA challenge measured after 20 weeks; format: functional; outline: as §1
# [13] = Anticancer activity against DMBA/TPA-induced skin cancer in mouse assessed as incidence of papilloma at 85 nmol administered before TPA challenge measured after 10 weeks; format: functional; outline: as §1
# [14] = Antiproliferative activity against human Hs888Lu cells after 72 hrs by trypan blue exclusion assay; format: cell-based; outline: as §3
# [15] = Antiproliferative activity against human SVCT-M12 cells after 72 hrs by trypan blue exclusion assay; format: cell-based; conditions: SVCT-M12, 72 h; outline: as §3
# [16] = Antiproliferative activity against human MPC5 cells after 72 hrs by trypan blue exclusion assay; format: cell-based; conditions: MPC-5, 72 h; outline: as §3
IC50 [11],SMILES,Activity [1],Activity [2],"viability at 48 h, 1000 molar ratio [3]",EA induction relative to TPA control [4],Activity [5],EC50 [6],EC50 [7],"viability at 48 h, 500 molar ratio [8]",Activity [9],Activity [10],Activity [12],Activity [13],EC50 [14],EC50 [15],EC50 [16]
34.9 mol ratio/32 pmol TPA,CC(O)c1cc2c(o1)C(=O)c1cccc(O)c1C2=O (racemic),47%,6.2%,60%,0%,67%,45400 nM,89300 nM,70%,52.9%,20.7%,3.9,7%,–,–,–
–,CO[C@@]12[C@H](COC(N)=O)C3=C(C(=O)C(C)=C(N)C3=O)N1C[C@@H]1N[C@@H]12 [MITOMYCIN],–,–,–,–,–,930 nM,1460 nM,–,–,–,–,–,560 nM,960 nM,2100 nM
